Assay outcomes from PubChem BioAssay.
CFTR F508del cor: correctors of CFTR F508del function in bronchial epithelial cells. CFBE cells, YFP halide quenching; stimulated with forskolin plus potentiator P3; % fluorescence drop versus neutral controls. activity (quench increase), % at 7.58 µM. 350,000 compounds, 0.36% hits. AID 720511;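 active = mean added fluorescence quench of at least 8% versus neutral control, with both replicates also reaching 8%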;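 also: cells transiently co-express mutant CFTR-F508del with the halide-sensitive YFP; corrector assay measuring rescue of mutant channel to the surface after 24 h compound exposure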
CaV13 ICDI inh: Primary screen for inhibitors of IQ motif and Ca2+-dependent inactivation inhibitor domain binding in CACNA1D, Förster resonance energy transfer in living cells, …. 340,000 compounds, 0.098% hits. HEK cells, CFP/YFP FRET ICDI-IQ, plate reader, 10 min; percent FRET-ratio fall versus neutral wells. inhibition, % at 12.3 µM;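 active = mean replicate inhibition of at least 30% and at least 1% of replicates passing that level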;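 also: 0% = median of the neutral control wells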
rRNA inh HTS: inhibitors of bacterial rRNA selective over humanized ribosomes. E. coli WT GFP vs humanized-ribosome RFP mutants, fluorescence, 24 h; hits give low values; DMSO median 0, no signal -100. GFP signal change (wild-type ribosome), % (concentration not given with the values). 350,000 compounds, 1.6% hits;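 active = significant combined selectivity score with lowered wild-type GFP, culture density cut under 30%, mutant RFP and density less affected; inactive = any of these conditions unmet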
Cneo AK release: Cryptococcus neoformans lysis via adenylate kinase release | C. neoformans lysis, adenylate kinase release luminescence, 4 h; normalised: neutral wells 0, clomiphene wells 100 | lysis activity, % at 15 µM | 360,000 compounds, 0.2% hits;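 active = mean lysis activity across replicates of at least 80%, whatever share of replicates individually reach that level; inactive = mean lysis activity below 80%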
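read-out = cell lysis signal | test system = log-phase Cryptococcus neoformans yeast cells | input = cells at 5 × 10^6 per mL | medium = fresh YPD growth medium | signal = luminescent adenylate kinase detection reagent | timing = 4 h at 37 °C static, read 1 h later | dosing = single dose | controls = Clomiphene as positive lysis control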
Active calls of the source: *. Rows were chosen to be rich in hits. Some 1.7% of all compounds tested hit in one or more screens of this group.

Results for COc1ccc(C2C(C(=O)c3cccs3)=C(O)C(=O)N2c2cccc(C)n2)cc1 (stereo not drawn) ?
CFTR F508del cor: 0.1; CaV13 ICDI inh: -15.0; rRNA inh HTS: -18.1*

How did CN1/C(=C\C=C2/SC(=S)N(CC(=O)O)C2=O)C(C)(C)c2ccccc21 do in these assays?
CFTR F508del cor: 16.2*; CaV13 ICDI inh: -101.3; rRNA inh HTS: 108.5

How did C[C@@H]1CN([C@H](C)CO)C(=O)c2cc(C#Cc3ccccn3)cnc2O[C@@H]1CN(C)CC1CCCC1 do in these assays?
CFTR F508del cor: 4.0; rRNA inh HTS: -0.3

What do the screens show for `COc1ccc(CCNc2nc(=S)[nH]c3cc(OC)c(OC)cc23)cc1OC`?
CFTR F508del cor: 3.8; CaV13 ICDI inh: -7.3; rRNA inh HTS: -0.3

What do the screens show for `Cc1cc(=O)oc2c3c(cc(OCC(=O)N[C@@H](C)C(=O)O)c12)OC(C)(C)CC3`?
CFTR F508del cor: 3.0; CaV13 ICDI inh: -6.8; rRNA inh HTS: 2.1; Cneo AK release: 3.4

What do the screens show for `CCCN1C[C@@H](C)[C@@H](OC)CN(C)C(=O)c2ccc(NC(=O)Nc3cccc(OC)c3)cc2OC[C@@H]1C`?
CFTR F508del cor: 3.9; rRNA inh HTS: 1.1; Cneo AK release: -4.9

How did O=[N+]([O-])c1ccc(N2CCN(CCOc3nonc3-c3ccccc3)CC2)c(Cl)c1 do in these assays?
CFTR F508del cor: -1.1; CaV13 ICDI inh: -7.5; rRNA inh HTS: 17.9; Cneo AK release: 3.2

What do the screens show for `Cc1noc(C)c1COc1cccc(C(=O)Oc2ccc3c(c2)OCO3)c1`?
rRNA inh HTS: -35.2*; Cneo AK release: 1.4

What do the screens show for `COc1ccc2c3c([nH]c2c1)[C@H](CO)N(C(C)=O)CC31CN(C(=O)c2cccc(F)c2)C1`?
CFTR F508del cor: 1.1; rRNA inh HTS: -1.7

What do the screens show for `CN1C(=O)c2cc(NS(=O)(=O)c3cccc(F)c3)ccc2OC[C@H]2O[C@@H](CC(=O)O)CC[C@@H]21`?
CFTR F508del cor: -0.7; rRNA inh HTS: -0.4; Cneo AK release: -1.7

Results for COc1cccc(OC)c1OCCCOc1cccc2cccnc12 ?
CFTR F508del cor: -1.0; CaV13 ICDI inh: 0.5; rRNA inh HTS: -28.8*; Cneo AK release: -0.3

Results for CC(=O)O[C@H]1C(=O)[C@@]2(C)C([C@H](OC(=O)c3ccccc3)[C@]3(O)C[C@H](OC(=O)[C@H](O)[C@@H](NC(=O)c4ccccc4)c4ccccc4)C(C)=C1C3(C)C)[C@]1(OC(C)=O)CO[C@@H]1C[C@H]2O (stereo partly drawn) ?
CFTR F508del cor: 17.9*; rRNA inh HTS: 12.5; Cneo AK release: 0.8

How did O=c1[nH]c2c(s1)C(c1ccccc1)C1C3CCC(C3)C1S2 (stereo not drawn) do in these assays?
Cneo AK release: 1.8

How did O=C(c1ccc([N+](=O)[O-])cc1)N(Cc1ccccc1)Cc1ccccc1 do in these assays?
CFTR F508del cor: -6.4; CaV13 ICDI inh: -6.4; rRNA inh HTS: -25.8*; Cneo AK release: 2.5

What do the screens show for `COc1cc(C(=O)c2cocc2C(=O)c2ccc3c(c2)OCO3)cc(OC)c1OC`?
CFTR F508del cor: 12.9*; CaV13 ICDI inh: -6.7; rRNA inh HTS: -1.5; Cneo AK release: -3.1

What do the screens show for `COc1ccc(C(=O)Nc2ccc3c(c2)C(=O)N(C)C[C@@H](OC)[C@@H](C)CN(C)[C@@H](C)CO3)cc1`?
CFTR F508del cor: 5.3; rRNA inh HTS: 2.1; Cneo AK release: -3.1

Results for COc1cccc(C(=O)Nc2ccc3c(c2)C(=O)N(C)[C@H]2CC[C@H](CC(=O)NCC(F)(F)F)O[C@H]2CO3)c1 ?
CFTR F508del cor: 1.1; rRNA inh HTS: -3.6; Cneo AK release: 47.5

How did C/C=C/c1ccc2c(c1)O[C@@H](CN(C)C(=O)C1CCOCC1)[C@@H](C)CN([C@@H](C)CO)S2(=O)=O do in these assays?
CFTR F508del cor: -0.3; rRNA inh HTS: 0.4; Cneo AK release: -0.6

Results for COc1cc(OC)cc(-c2nc3ccccc3c(=O)n2OC(=O)c2ccc(Br)cc2)c1 ?
CFTR F508del cor: -1.2; CaV13 ICDI inh: -13.4; rRNA inh HTS: -25.3*

How did CN(C)CCn1c2ccccc2c2nc3ccc([N+](=O)[O-])cc3cc21 do in these assays?
CFTR F508del cor: 13.5*; CaV13 ICDI inh: -0.2; rRNA inh HTS: -32.0*; Cneo AK release: -0.6

How did Cc1nc2ccccn2c1C(=O)CSc1ccccc1 do in these assays?
CFTR F508del cor: 0.4; CaV13 ICDI inh: -4.0; rRNA inh HTS: -36.8*

What do the screens show for `CC(=O)Nc1ccc(-c2csc(N/N=C(/C)c3ccccc3)n2)cc1`?
CFTR F508del cor: 0.0; CaV13 ICDI inh: -5.1; rRNA inh HTS: -8.2

What do the screens show for `O=C(NC(=S)N1CCN(c2nc(-c3ccccc3)cs2)CC1)c1cncc(Br)c1`?
CFTR F508del cor: 0.6; CaV13 ICDI inh: active; rRNA inh HTS: -33.6; Cneo AK release: 24.0
